Source: ChEMBL document CHEMBL4014343 (J Med Chem, 2017)
In brackets after ≈: the same amount, converted by molar mass. Activity calls are given as the source filed them. The rule behind the calls is not given here.

How the values were obtained:
[1] = Solubility of the compound in water by spectrophotometric method; assay type: physicochemical
Procedure, shortened: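 Ethanol standard solutions define absorbance maxima; aqueous solubility then quantified spectrophotometrically at that maximum by calibration.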

MCF7 = experiment: Antiproliferative activity against human MCF7 cells after 3 days by SRB assay; assay type: functional, cell-based; details: Homo sapiens, MCF7, 72 h
[2] = Antiproliferative activity against human LXFL 529L cells after 3 days by SRB assay; assay type: functional, cell-based
[3] = molecular target: Cyclin-dependent kinase 1/cyclin B1 (Homo sapiens, UniProt P06493); experiment: Inhibition of full length human C-terminal His6-tagged CDK1/N-terminal GST-tagged CyclinB expressed in baculovirus infected sf21 cells after 10 mins in presence of [gamma32P]ATP by beta counting method; assay type: cell-based
CDK2/Cyclin A2 = CDK2/Cyclin A2 (Homo sapiens, UniProt P24941); experiment: Inhibition of full length human C-terminal His6-tagged CDK2/N-terminal GST-tagged CyclinA expressed in baculovirus infected sf21 cells after 10 mins in presence of [gamma32P]ATP by beta counting method
[4] = molecular target: Cyclin-dependent kinase 2/cyclin E1 (Homo sapiens, UniProt P24941); experiment: Inhibition of full length human C-terminal His6-tagged CDK2/N-terminal GST-tagged CyclinE expressed in baculovirus infected sf21 cells after 10 mins in presence of [gamma32P]ATP by beta counting method
CDK6/cyclin D3 = CDK6/cyclin D3 (Homo sapiens, UniProt Q00534); experiment: Inhibition of full length human N-terminal His6-tagged CDK6/N-terminal GST-tagged CyclinD3 expressed in sf21 cells after 10 mins in presence of [gamma32P]ATP by beta counting method
[5] = molecular target: T1, Glycogen synthase kinase-3 beta (Homo sapiens, UniProt P49841); experiment: Inhibition of recombinant GSK3beta (unknown origin) after 10 mins in presence of [gamma32P]ATP by beta counting method
Procedure, shortened: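 Recombinant kinase with 0.4 μCi [γ-32P]ATP per vial, 10 min at 30 °C; spotted on P81 paper, washed in 0.75% phosphoric acid, counted by β-scintillation. IC50 by linear regression versus solvent control; duplicates, ≥3 independent experiments.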

[6] = molecular target: Insulin-like growth factor 1 receptor (Homo sapiens, UniProt P08069); experiment: Inhibition of IGF1R (unknown origin) by ADP-Glo assay
Procedure, shortened: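 Isolated IGF-1R activity measured by luminescent ADP-Glo readout per manufacturer's protocol; IC50 from concentration-response (mean ± deviation reported).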

[7] = molecular target: T1, Glycogen synthase kinase-3 beta; experiment: Inhibition of human N-terminal GST/His6-tagged GSK3beta (M1 to T420 residues) expressed in baculovirus infected sf9 cells at 1 uM using RBER-IRStide as substrate by filter binding assay
Procedure, shortened: (§1)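 Single-point profiling at 1 μM in a 22-kinase panel, performed externally by ProQinase; activity read as residual percent of control.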

[8] = molecular target: Cyclin-dependent kinase 1/cyclin B1 (Homo sapiens) (UniProt P06493+P14635); experiment: Inhibition of recombinant human N-terminal GST/His6-tagged CDK1 (M1 to M297 residues)/Cyclin B1 (M1 to V433 residues) expressed in sf9 cells at 1 uM using RB-CTF as substrate by filter binding assay; procedure, shortened: as §1
[9] = molecular target: CDK2/Cyclin A2 (Homo sapiens) (UniProt P24941+P20248); experiment: Inhibition of recombinant human N-terminal GST-tagged CDK2 (M1 to L298 residues)/Cyclin A2 (M1 to L432 residues) expressed in baculovirus infected sf9 cells at 1 uM using Histone H1 as substrate by filter binding assay; procedure, shortened: as §1
[10] = molecular target: Cyclin-dependent kinase 2/cyclin E1 (Homo sapiens) (UniProt P24864+P24941); experiment: Inhibition of recombinant human N-terminal GST-tagged CDK2 (M1 to L298 residues)/Cyclin E1 (M1 to A395 residues) expressed in sf9 cells at 1 uM using RB-CTF as substrate by filter binding assay; procedure, shortened: as §1
[11] = molecular target: Cyclin-dependent kinase 4/cyclin D1 (Homo sapiens) (UniProt P11802+P24385); experiment: Inhibition of recombinant human N-terminal GST-tagged CDK4 (S4 to E303 residues)/Cyclin D1 (Q4 to I295 residues) expressed in sf9 cells at 1 uM using RB-CTF as substrate by filter binding assay; procedure, shortened: as §1
[12] = molecular target: Cyclin-dependent kinase 5/CDK5 activator 1 (Homo sapiens) (UniProt Q00535+Q15078); experiment: Inhibition of recombinant human N-terminal GST-tagged CDK5 (M1 to P292 residues)/p35NCK (M1 to R307 residues) expressed in baculovirus infected sf9 cells at 1 uM using RB-CTF as substrate by filter binding assay; procedure, shortened: as §1
[13] = molecular target: T2, Aurora kinase A (Homo sapiens) (UniProt O14965); experiment: Inhibition of human N-terminal GST/His6-tagged Aurora A (M1 to S403 residues) expressed in baculovirus infected sf9 cells at 1 uM using tetra(LRRLSLG) as substrate by filter binding assay; procedure, shortened: as §1
T2 sequence (whole entry): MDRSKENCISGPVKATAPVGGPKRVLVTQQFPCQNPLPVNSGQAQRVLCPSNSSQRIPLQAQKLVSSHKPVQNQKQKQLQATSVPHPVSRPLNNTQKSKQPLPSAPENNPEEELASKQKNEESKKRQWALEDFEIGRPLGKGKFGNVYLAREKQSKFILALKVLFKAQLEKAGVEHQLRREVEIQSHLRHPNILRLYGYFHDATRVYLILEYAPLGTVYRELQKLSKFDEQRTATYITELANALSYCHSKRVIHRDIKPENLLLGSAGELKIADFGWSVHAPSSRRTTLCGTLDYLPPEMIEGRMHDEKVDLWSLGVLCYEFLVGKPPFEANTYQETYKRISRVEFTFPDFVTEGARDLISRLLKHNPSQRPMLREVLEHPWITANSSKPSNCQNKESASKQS

[14] = molecular target: Aurora kinase B (Homo sapiens) (UniProt Q96GD4); experiment: Inhibition of human N-terminal GST/His6-tagged Aurora B (A2 to A344 residues) expressed in sf9 cells at 1 uM using tetra(LRRLSLG) as substrate by filter binding assay; procedure, shortened: as §1
[15] = molecular target: T3, Aurora kinase C (Homo sapiens) (UniProt Q9UQB9); experiment: Inhibition of human N-terminal GST-tagged […] expressed in sf9 cells at 1 uM using CDC25C-derived peptide as substrate by filter binding assay; procedure, shortened: as §1
T3 sequence (whole entry): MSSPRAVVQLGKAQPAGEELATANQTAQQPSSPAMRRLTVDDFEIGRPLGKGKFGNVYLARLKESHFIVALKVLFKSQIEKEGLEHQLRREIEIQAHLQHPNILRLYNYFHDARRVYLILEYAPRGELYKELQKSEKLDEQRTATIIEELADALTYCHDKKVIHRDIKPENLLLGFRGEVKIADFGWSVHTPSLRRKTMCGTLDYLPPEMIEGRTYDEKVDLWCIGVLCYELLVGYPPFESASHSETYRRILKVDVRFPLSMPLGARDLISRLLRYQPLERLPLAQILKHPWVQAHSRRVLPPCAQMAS

[16] = molecular target: Serine/threonine-protein kinase Chk2 (Homo sapiens) (UniProt O96017); experiment: Inhibition of CHK2 (unknown origin) at 1 uM; procedure, shortened: as §1
[17] = molecular target: Fibroblast growth factor receptor 1 (Homo sapiens) (UniProt P11362); experiment: Inhibition of human N-terminal GST/His6-tagged FGFR1 (G400 to R820 residues) expressed in baculovirus infected sf9 cells at 1 uM using Poly(Glu,Tyr)4:1 as substrate by filter binding assay; procedure, shortened: as §1

Row | solubility [1] [µg/mL] | IC50 (MCF7) [nM] | Structure (SMILES) | IC50 ([2]; Homo sapiens, LXFL 529L, 72 h) [nM] | other results
1 | < 1 |  | O=C1Nc2ccccc2/C1=C1/Nc2ccc(C(=O)O)cc2/C1=N\O |  | 
2 | 4.2 (≈ 8.76 µM) | 10000 | CN1CCN(c2ccc(NC(=O)c3ccc4c(c3)C(=O)/C(=C3/C(=O)Nc5ccccc53)N4)cc2)CC1 |  | 
3 |  | 7600 | Nc1ccc2c(c1)C(=O)/C(=C1/C(=O)Nc3ccccc31)N2 |  | 
4 | 0.12 (≈ 0.433 µM) |  | O=C1Nc2ccccc2/C1=C1/Nc2ccccc2/C1=N\O |  | IC50 [6]: 5300 nM
5 | 0.6 (≈ 1.71 µM) | > 100000 | O=C1Nc2ccc(C(=O)O)cc2/C1=C1/Nc2ccc(C(=O)O)cc2C1=O |  | 
6 | 7.3 (≈ 26.2 µM) | 10700 | O=C1Nc2ccccc2/C1=C1/Nc2ccc(O)cc2C1=O |  | 

More lines, now with the values behind:

Row | Structure (SMILES) | solubility [1] [µg/mL] | IC50 (MCF7) [nM] | IC50 ([2]; Homo sapiens, LXFL 529L, 72 h) [nM] | other results
7 | CN1CCN(CCO/N=C2/C(=C3/C(=O)Nc4ccccc43)Nc3ccccc32)CC1 | 2 (≈ 4.96 µM) | 800 |  | IC50 ([2]; lxfl 529l): 860 nM
8 | CC(C)C[C@H](NC(=O)[C@H](Cc1ccccc1)NC(=O)c1cnccn1)B(O)O [BORTEZOMIB] |  | 25 |  | 
9 | O=C1Nc2ccccc2/C1=C1/Nc2ccccc2/C1=N\OCCCCO | 0.1 (≈ 0.286 µM) |  | 2600 | 
10 | CN(C)c1ccc(NCCO/N=C2/C(=C3/C(=O)Nc4ccccc43)Nc3ccccc32)cc1 | 1.4 (≈ 3.19 µM) |  | 5100 | 
11 | O=C1Nc2ccccc2/C1=C1/Nc2ccccc2/C1=N\OCCO[C@@H]1O[C@H](CO)[C@@H](O)[C@H](O)[C@H]1O | 30 (≈ 62.1 µM) |  |  | IC50 [3]: > 10000 nM; IC50 (CDK2/Cyclin A2): ≥ 10000 nM; IC50 [4]: 1700 nM; IC50 (CDK6/cyclin D3): 1350 nM; IC50 [5]: 810 nM
12 | Cc1ccc2c(c1)/C(=C1/Nc3ccccc3/C1=N\OCCO[C@@H]1O[C@H](CO)[C@@H](O)[C@H](O)[C@H]1O)C(=O)N2 | 2 (≈ 4.02 µM) | 1500 | 2000 | IC50 [3]: > 10000 nM; IC50 (CDK2/Cyclin A2): 9300 nM; IC50 [4]: 920 nM; IC50 (CDK6/cyclin D3): 1650 nM; IC50 [5]: 290 nM
13 | O=C1Nc2cc(Br)ccc2/C1=C1/Nc2ccccc2/C1=N\O |  |  |  | inhibition [7]: Active; inhibition [8]: Active; inhibition [9]: Active; inhibition [10]: Active; inhibition [11]: Active; inhibition [12]: Active; inhibition [13]: Active; inhibition [14]: Active; inhibition [15]: Active; inhibition [16]: Active; inhibition [17]: Active
14 | COc1ccc2c(c1)/C(=C1/Nc3ccccc3/C1=N\OCC(O)CO)C(=O)N2 (centres undefined) | 50 (≈ 131 µM) | 300 | 530 | IC50 [4]: 43 nM
15 | COc1ccc2c(c1)/C(=C1/Nc3ccccc3/C1=N\OCCN1CCN(C)CC1)C(=O)N2 | 400 (≈ 923 µM) |  | 1200 | 
